Consider 13 compounds from ChEMBL document CHEMBL2417427, “High analgesic and anti-inflammatory in vivo activities of six new hybrids NSAIAs tetrahydropyran derivatives” (Bioorg Med Chem, 2013).

Calls of active or inactive are those of the source. No cut-off for these calls is given here.

The nature of series [1]: Acute toxicity in po dosed Albino-Swiss mouse assessed as hyperventilation administered as single dose measured after 5 hrs until day 14. The following applies: in vivo. Type of series: organism-based. A digest of the protocol:
(§1)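 Oral single dose given as a suspension in 5% ethyl acetate (5 mL/kg), in increasing doses up to 2000 mg/kg, following WHO and OECD guidelines. Animals were observed from 5 h after dosing, then daily until day 14, for disorientation, hyperactivity, piloerection and hyperventilation. LD50 was fitted by nonlinear regression of percent deaths versus dose. n = 6 per group.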

The nature of series [2]: Acute toxicity in po dosed Albino-Swiss mouse assessed as piloerection administered as single dose measured after 5 hrs until day 14. The following applies: in vivo. It counts as organism-based. The method, boiled down: as §1
The nature of series [3]: Acute toxicity in po dosed Albino-Swiss mouse assessed as hyperactivity administered as single dose measured after 5 hrs until day 14. It counts as organism-based. The following applies: in vivo. The method, boiled down:
as §1

Series [4] is described as follows: Acute toxicity in po dosed Albino-Swiss mouse assessed as disorientation administered as single dose measured after 5 hrs until day 14. Type of series: organism-based. The following applies: in vivo. A digest of the protocol:
as §1

For series [5], the system named is Mus musculus. Kind of series: Toxicity in Albino-Swiss mouse assessed as forced motor activity at 10 mg/kg, po measured after 60 mins by rota-rod test. It counts as organism-based. More on the design: dose 10 mg/kg, route oral. The following applies: in vivo, 1 h. The method, boiled down: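 Mice, 6 per group, trained twice the day before to stay 5 min on a rotating roller at 10 rev/min. Next day given 10 mg/kg p.o. (suspension in 5% ethyl acetate, 5 mL/kg) or vehicle, then placed on the roller 60 min later for 5 min. Read-out was number of falls; mean ± SD, ANOVA with Bonferroni.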
In general terms: In the rotarod test animals must keep their balance on a rotating rod.

For series [6], the system named is Mus musculus. Nature of the series: Toxicity in Albino-Swiss mouse assessed as spontaneous locomotor activity at 10 mg/kg, po measured after 60 mins by open-field test. It counts as organism-based. More on the design: dose 10 mg/kg, route oral. The following applies: in vivo, 1 h. The method, boiled down: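 Oral dosing at 10 mg/kg (5% ethyl acetate suspension, 5 mL/kg) or vehicle, 6 mice per group. At 60 min each mouse was placed alone in a chamber with the floor divided into 50 squares of 5 × 5 cm. Squares walked during 5 min were counted; mean ± SD, ANOVA with Bonferroni.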

Series [7] relates to Mus musculus. Kind of series: Antinociceptive activity in Albino-Swiss mouse assessed as increase in thermal-stimulus induced tail flick latency at 10 mg/kg, po measured over 20 to 120 mins. It counts as functional, organism-based. More on the design: dose 10 mg/kg. The method, boiled down:
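Mice, 6 per group, dosed orally at 10 mg/kg as a suspension in 5% ethyl acetate vehicle (5 mL/kg). Light intensity set so baseline latency fell at 4–6 s; animals outside this range were excluded. Two pre-dose latencies averaged as baseline, then six readings at 20-min intervals. Reported as percentage increase over baseline per time point, or as AUC (trapezoid rule) over 20–120 min.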
In general terms: In hot-plate and tail-flick tests a longer latency is read as antinociception.

The test system of series [8] is Mus musculus. Kind of series: Antinociceptive activity in po dosed Albino-Swiss mouse assessed as acetic acid-induced abdominal writhing compound administered 30 mins prior challenge measured over 30 mins post acetic acid challenge. Type of series: functional. The following applies: Abdomen. A digest of the protocol: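 Mice were dosed orally at 1, 5 and 10 mg/kg as a suspension in 5% ethyl acetate vehicle (5 mL/kg). Acetic acid 1.2% (v/v) was then given ip, and writhes (abdominal contraction, body stretching, hind-limb extension) were counted for 30 min from injection. n = 6 per group. ED50 (µmol/kg) was obtained by sigmoidal dose-response nonlinear regression.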

For series [9], the system named is Mus musculus. Kind of series: Ratio of diclofenac ED50 to compound ED50 for antinociceptive activity in po dosed Albino-Swiss mouse assessed as acetic acid-induced abdominal writhing compound administered 30 mins prior challenge measured over 30 mins post acetic acid challenge. Type of series: functional, Abdomen. In general terms: An intraperitoneal irritant provokes the stretching counted in writhing tests.

Usually LD50 stands for the dose at which mortality reaches 50%. What is called ED50 is the dose at which the effect has come halfway, by size or by number of responders. As to `CC(C(=O)OC[C@@H]1C[C@H](Cl)C[C@H](c2cccc3ccccc23)O1)c1cccc(C(=O)c2ccccc2)c1` (mixture of isomers), the LD50 at 5 h in series [1], in [2], in [3] and in series [4] was greater than 2000 mg/kg in each case. Besides, the Activity result in series [5] and in series [6] was “Non-toxic” in each case. Moreover, the outcome in series [7] was Active. Further, in series [8], the ED50 worked out at 14 µmol/kg.

Consider `COc1ccc2cc(C(C)C(=O)OC[C@@H]3C[C@H](Cl)C[C@H](c4cccc5ccccc45)O3)ccc2c1` (mixture of isomers), for which the LD50 at 5 h in series [1], in series [2], in series [3] and in series [4] was greater than 2000 mg/kg each time. In addition, the Activity entry in series [5] and in series [6] was “Non-toxic” throughout. Further, the result in series [7] was Active. In addition, in series [8], the ED50 came out at 4.6 µmol/kg.

`CC(C)Cc1ccc(C(C)C(=O)OC[C@@H]2C[C@H](Cl)C[C@H](c3cccc4ccccc34)O2)cc1` (mixture of isomers): the LD50 at 5 h in series [1], in [2], in series [3] and in series [4] was greater than 2000 mg/kg throughout. Further, the Activity result in [5] and in series [6] was “Non-toxic” each time. Besides, in [7], the outcome was Active. Also, the ED50 in series [8] was 10.3 µmol/kg.

In the case of `O=C(Cc1ccccc1Nc1c(Cl)cccc1Cl)OC[C@@H]1C[C@H](Cl)C[C@H](c2cccc3ccccc23)O1` (racemic), the LD50 at 5 h in series [1], in series [2], in [3] and in series [4] was greater than 2000 mg/kg throughout. For the same compound, the Activity entry in series [5] and in series [6] was “Non-toxic” each time. In series [7], the outcome was Active. The “Ratio ED50” value in [9] is recorded as greater than 10. Besides, the ED50 in series [8] turned out to be 3.17 µmol/kg.

For the compound `OC[C@@H]1C[C@H](Cl)C[C@H](c2cccc3ccccc23)O1` (racemic), in series [8], the ED50 was 28 µmol/kg.

As to `CC(=O)Oc1ccccc1C(=O)OC[C@@H]1C[C@H](Cl)C[C@H](c2cccc3ccccc23)O1` (racemic), the LD50 at 5 h in series [1], in series [2], in [3] and in series [4] was greater than 2000 mg/kg in each case. Also, the Activity entry in [5] and in series [6] was “Non-toxic” in each case. Also, the result in series [7] was Active. Besides, the ED50 in [8] worked out at 20.4 µmol/kg.

Regarding `COc1ccc2c(c1)c(CC(=O)OC[C@@H]1C[C@H](Cl)C[C@H](c3cccc4ccccc34)O1)c(C)n2C(=O)c1ccc(Cl)cc1` (racemic), the LD50 at 5 h in [1], in [2], in series [3] and in series [4] was greater than 2000 mg/kg each time. The Activity entry in series [5] and in series [6] was “Non-toxic” in each case. For the same compound, the outcome in series [7] was Active. Moreover, the ED50 in series [8] came to 13.8 µmol/kg.

On to `CC(=O)Oc1ccccc1C(=O)O` [ASPIRIN], for which the ED50 in series [8] turned out to be 44.2 µmol/kg.

For the compound `O=C(O)Cc1ccccc1Nc1c(Cl)cccc1Cl` [DICLOFENAC POTASSIUM], in [8], the ED50 is 32.5 µmol/kg.

Turning to `CC(C)Cc1ccc(C(C)C(=O)O)cc1` (stereo unspecified) [IBUPROFEN], the ED50 in series [8] is 60.3 µmol/kg.

With `COc1ccc2c(c1)c(CC(=O)O)c(C)n2C(=O)c1ccc(Cl)cc1` [INDOMETHACIN], the ED50 in series [8] is 72.6 µmol/kg.

For the compound `CC(C(=O)O)c1cccc(C(=O)c2ccccc2)c1` (stereo unspecified) [KETOPROFEN], the median effective dose (ED50) in [8] is 46.6 µmol/kg.

Consider `COc1ccc2cc([C@H](C)C(=O)O)ccc2c1` [NAPROXEN], for which the ED50 in [8] was determined as 21.8 µmol/kg.
